An excerpt weighted towards active compounds, which were near 3.8% of everything screened.
KCNK3 block: human KCNK3 channel inhibition, primary screen; B-score at 10 µM; actives 0.84% (n = 340,000); AID 602410; CHO-KCNK3 thallium flux, FluxOR fluorescence; active compounds read low;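 active = B-score under library mean minus 4 SD, starting fluorescence ratio at most library mean plus 5 SD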;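 also: more negative B-score means stronger inhibition of thallium flux through KCNK3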
Target sequence (O14649 whole entry, looked up): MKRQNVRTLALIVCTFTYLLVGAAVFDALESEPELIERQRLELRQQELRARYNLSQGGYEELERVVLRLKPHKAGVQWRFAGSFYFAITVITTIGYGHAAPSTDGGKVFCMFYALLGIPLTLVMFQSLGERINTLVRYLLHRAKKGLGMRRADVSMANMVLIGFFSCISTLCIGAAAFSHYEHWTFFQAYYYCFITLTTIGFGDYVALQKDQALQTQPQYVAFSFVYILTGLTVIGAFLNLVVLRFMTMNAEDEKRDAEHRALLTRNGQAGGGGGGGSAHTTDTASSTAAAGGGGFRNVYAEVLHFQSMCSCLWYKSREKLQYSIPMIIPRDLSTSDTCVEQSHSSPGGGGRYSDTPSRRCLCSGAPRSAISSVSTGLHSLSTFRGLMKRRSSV
KCNK9 inh: blocks the human KCNK9 two-pore domain potassium channel. Q9NPC2. HEK293 KCNK9, FluxOR thallium flux fluorescence; active compounds read low. B-score at 10 µM. actives 1.2% (n = 310,000);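 active = ratio B-score over 3 SD below the library mean, with starting fluorescence within 5 SD of its mean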;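 also: negative B-score means less thallium flux so channel inhibition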
KCNQ1 pot: potentiates or activates the human KCNQ1 potassium channel; AID 2648; CHO-K1 KCNQ1, thallium flux FluxOR fluorescence; active compounds read high; actives 0.35% (n = 310,000); B-score at 10 µM; P51787;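 active = fluorescence ratio B-score, a plate-corrected score, at least three library SD, with initial intensity B-score within 5 SD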
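Medium – assay buffer, equal DMSO in all wells · Material – CHO-K1 cell line with stable KCNQ1 potassium channel expression · Signal – kinetic FluxOR thallium fluorescence, 10-s 1-Hz baseline, 110-s post-stimulus read · Compound – single concentration per compound, DMSO matched to controls · Schedule – 37 °C overnight plating, 90-min dark dye load, 20-min compound pretreatment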
hERG rescue: compounds protecting human hERG from proarrhythmic drug block | Q12809 | CHO-hERG, FluxOR thallium flux, dofetilide IC70 present | activation (rescue from dofetilide block), less the hit threshold, % at 10 µM | actives 0.51% (n = 310,000) | AID 1511;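 active = activation above the mean of controls blocked by dofetilide plus 5 SD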;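 also: thallium influx through hERG after potassium depolarization seen as dye fluorescence rise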
KCNQ1 inh: blocks the human KCNQ1 potassium channel; P51787; B-score at 10 µM; CHO-K1 KCNQ1, FluxOR thallium flux fluorescence; active compounds read high; actives 1.3% (n = 310,000); AID 2642;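 active = compounds whose thallium flux B-score, printed positive for inhibition, exceeds three library SD while starting fluorescence stays within three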;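 also: channel opened by potassium depolarization with thallium stimulus after 20 min compound exposure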
Kir21 inh: Kir2.1 (mouse) channel inhibition; actives 0.85% (n = 310,000); B-score at 10 µM; P35561; HEK293-Kir2.1, FluxOR thallium flux fluorescence; active compounds read low;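 active = fluorescence ratio B-score at or below minus 3 SD of library scores, with starting-brightness B-score within 2 SD, cut at about -4.2 in these data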;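 also: channel flux triggered by added potassium and thallium sulfate stimulus; B-score of peak minus minimum fluorescence over baseline after thallium stimulus; more negative B-score means stronger Kir2.1 block with less thallium influx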
KCNK3 confirm: confirmation of human KCNK3 two-pore domain potassium channel inhibitors; shares compounds with KCNK3 block; CHO-KCNK3 thallium flux, FluxOR fluorescence; 0% buffer, 100% carvedilol maximal block; ratio percent of control, % at 10 µM; actives 99% (n = 2,400);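 active = ratio percent of control, averaged over triplicates, above buffer control mean plus 5 SD, cut at about 64% in these data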;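 also: ratio is the fluorescence rise from min to max over baseline after thallium stimulus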
KCNK3 uninduced: KCNK3 inhibitor counter-screen hit in non-induced cells. shares compounds with KCNK3 block. non-induced KCNK3 parental cells, FluxOR thallium flux; active compounds read low. thallium flux ratio (lower = more inhibition) at 10 µM. actives 40% (n = 2,400). AID 651747;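 active = thallium flux ratio, averaged over three wells, more than 5 SD below the buffer control mean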;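 also: host cells are CHO cells without KCNK3 induction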
A number is an active result; - = inactive; . = no result shown.

SMILES | KCNK3 block | KCNK9 inh | KCNQ1 pot | hERG rescue | KCNQ1 inh | Kir21 inh | KCNK3 confirm | KCNK3 uninduced
Cc1oc(CN2CCOCC2)cc1C(=O)O | - | - | - | - | - | - | . | .
O=S(=O)(c1cc(Br)ccc1Br)N1CCCCCC1 | -11 | - | - | - | - | - | 128.7 | 0.137
Clc1ccc(OCCSc2ncccn2)c(Br)c1 | - | - | - | - | - | - | . | .
CCN(C(=O)COC(=O)CCc1ccccc1)c1ccccc1 | -9.48 | - | - | - | - | - | 80.7 | -
Cc1ccc(C(C#N)c2ccc(C(=O)c3ccc(F)cc3)cc2)cc1 (stereo not given) | -8.8 | - | - | - | 13 | - | 99 | 0.12
COc1ccc(OCC(=O)Nc2cc(NC(=O)COc3ccc(OC)cc3)cc(C(=O)O)c2)cc1 | - | - | - | - | - | - | . | .
COc1ccc(C2Nc3ccccc3C(=O)N2c2ccc(C)cc2)cc1Cn1nnc2ccccc21 (stereo not given) | -8.8 | - | - | - | - | - | 111 | 0.16
CCOc1ccc(C(=O)n2cc(C(=O)OC)c3ccccc32)cc1 | -10.2 | - | - | - | - | - | 116.0 | 0.147
Cc1ccc(N2CCN(C(=S)Nc3ccccc3C)CC2)cc1 | - | - | - | - | - | - | . | .
CCc1c(O)nc(SCC(=O)Nc2ccc(OC)cc2)n(C2CCCCC2)c1=O | - | - | - | - | - | - | . | .
CCCN1C(=S)c2ccccc2C1c1ccccc1 (stereo not given) | -11 | - | - | - | - | - | 121 | 0.15
CC1Cc2ccccc2N1Cc1cccc([N+](=O)[O-])c1 (stereo not given) | -13 | - | - | - | - | - | 109 | -
Cc1ccc(S(=O)(=O)N(CCCc2c(C)nc[nH]c2=O)c2ccccc2)cc1 | - | . | . | . | . | . | . | .
CCOC(=O)Cc1csc(NC(=S)NC(=O)c2ccc([N+](=O)[O-])cc2)n1 | - | - | - | - | - | - | . | .
O=c1c([N+](=O)[O-])cc(C(F)(F)F)cn1Cc1c(Cl)cccc1Cl | - | - | - | - | - | - | . | .
CCOc1ccc(C2c3c(oc4ccccc4c3=O)C(=O)N2c2ccc(C)cn2)cc1OC (stereo not given) | -11 | - | - | - | - | - | 99 | -
COc1ccc(Cl)cc1-n1c(=S)sc2c(=O)[nH]c(SCC(=O)C(C)(C)C)nc21 | -9.03 | - | - | - | - | - | 88.3 | 0.141
CCOC(=O)c1c2c(c(=S)n(-c3ccccc3)c1N)CCC2 | -10 | - | - | - | - | - | 123 | 0.11
CCc1ccc(N2C(=O)C(Cl)=C(N3CCCCCC3)C2=O)cc1 | - | -7.08 | - | - | - | - | 116.7 | 0.15
Cc1cccc(N=c2oc3cc(O)ccc3cc2C(N)=O)c1 | -8.75 | - | - | - | - | - | 112.7 | -
Cc1cccc(/C(N)=N/OC(=O)c2cccc3ccccc23)c1 | -9.25 | - | - | - | - | - | 91.7 | -
O=S(=O)(c1cccc(F)c1)N1CCN(c2ncnc3scc(-c4ccc(F)cc4)c23)CC1 | - | - | - | - | - | - | . | .
Cc1ccc(S(=O)(=O)N2CC(C)N(C(=O)N3CCOCC3)C2C)cc1 (stereo not given) | - | - | - | - | - | - | . | .
Brc1cccc(CSc2nnc(-c3ccncc3)o2)c1 | - | - | - | - | - | - | . | .
CCN1CCSc2ccc(C(=O)NCc3cc(Br)ccc3OC)cc21 | - | -7 | - | - | - | - | 92 | -
SMILES | KCNK3 block | KCNK9 inh | KCNQ1 pot | hERG rescue | KCNQ1 inh | Kir21 inh | KCNK3 confirm | KCNK3 uninduced
CC(C)(CO)NC(=O)c1ccc2nc(Cc3cccc(Cl)c3)oc2c1 | - | - | - | - | - | - | . | .
O=C(Nc1ccnc(-c2ccncc2)n1)c1ccc(Cl)cc1 | - | - | - | - | - | - | . | .
CSc1nc(N2CCN(Cc3ccc4c(c3)OCO4)CC2)c2ccccc2n1 | -12.9 | - | - | - | - | - | 112.0 | -
O=C(Nc1c[nH]c(=O)[nH]c1=O)c1ccc2c(c1)C(=O)N(c1cccc([N+](=O)[O-])c1)C2=O | - | - | - | - | - | - | . | .
O=C(Cn1c(=O)c2cccn2c2ccccc21)Nc1cc(F)ccc1F | - | - | - | - | - | - | . | .
Cc1cc([N+](=O)[O-])ccc1-c1ccc(/C=N/NC(=O)c2ccc(Br)o2)o1 | -9.4 | - | - | - | - | - | 105 | -
COC(=O)c1c(O)cc(C(C)(C)C)n(-c2ccccc2)c1=O | - | - | - | - | - | - | . | .
CSc1ccccc1C(=O)N(C)C(c1ccccc1)c1ccccc1 | -9.1 | - | - | - | - | - | 108 | -
COc1ccc(OC)c(/C=C2/Sc3ccccc3C2=O)c1 | -11 | -7.2 | - | - | - | - | 110 | 0.12
CC(C)(C)C(O)(CC#CCN1CCCC1)c1ccccc1 (stereo not given) | - | - | - | - | - | - | . | .
CCSc1nc2ccccc2c(=O)n1CCc1ccc(OC)c(OC)c1 | -9.45 | - | - | - | - | - | 98.0 | -
Cc1cccc(C)c1NC(=O)CSc1nc(C2CC2)nc2ccccc12 | - | - | - | - | - | - | . | .
CCCCC(=O)Oc1c(S(=O)(=O)c2ccccc2)c(C)nn1C(C)(C)C | -10 | - | - | - | - | - | 118 | -
CC(C)Cc1nc(N2CCCCC2)c(C#N)c2c1CCC2 | -9.6 | - | - | - | - | - | 98 | -
COc1ccc(-c2nc3ncccc3o2)cc1NC(=O)c1ccco1 | - | - | - | - | - | - | . | .
CCCCc1nc(N2CCOCC2)c(C#N)c2c1CCCC2 | -11 | - | - | - | - | - | 108 | -
COc1ccc(C)cc1Cn1nnc2ccccc21 | - | - | - | - | - | - | . | .
COc1ccccc1CNC(=O)CCc1nnc2ccc(NCCCN3CCCC3=O)nn12 | - | - | - | - | - | - | . | .
O=C(NCCSc1c[nH]c2ccccc12)c1ccc(Br)o1 | -10.7 | -7.9 | - | - | - | - | 98.0 | -
Cc1c(C)n(Cc2ccccc2)c2ccc(C(=O)NCCCN3CCOCC3)cc12 | - | - | - | - | - | - | . | .
Cc1cc(C(=O)N(C)CC(=O)Nc2ccc(F)c(F)c2F)no1 | - | - | - | - | - | - | . | .
O=C(Nc1cccc(C(F)(F)F)c1)c1csc(-c2ccncc2)n1 | - | - | - | - | - | - | . | .
O=C(Nc1ccc(Cl)cn1)c1ccc(Br)c(S(=O)(=O)N2CCCCC2)c1 | - | -7.4 | - | - | - | - | 102 | -
Cc1ccc(-c2cc(C(=O)N/N=C/c3c(C)nn(-c4ccccc4)c3C)n[nH]2)s1 | -9.14 | - | - | - | - | - | 129.7 | 0.134

Assay outcomes (PubChem BioAssay)
